{"source": "BindingDB's records for doi:10.1021/jm049389h", "about": "(Johns Hopkins University, 2005)", "target": "Fatty acid synthase (Homo sapiens, UniProt P49327)", "sequence (P49327 whole entry)": "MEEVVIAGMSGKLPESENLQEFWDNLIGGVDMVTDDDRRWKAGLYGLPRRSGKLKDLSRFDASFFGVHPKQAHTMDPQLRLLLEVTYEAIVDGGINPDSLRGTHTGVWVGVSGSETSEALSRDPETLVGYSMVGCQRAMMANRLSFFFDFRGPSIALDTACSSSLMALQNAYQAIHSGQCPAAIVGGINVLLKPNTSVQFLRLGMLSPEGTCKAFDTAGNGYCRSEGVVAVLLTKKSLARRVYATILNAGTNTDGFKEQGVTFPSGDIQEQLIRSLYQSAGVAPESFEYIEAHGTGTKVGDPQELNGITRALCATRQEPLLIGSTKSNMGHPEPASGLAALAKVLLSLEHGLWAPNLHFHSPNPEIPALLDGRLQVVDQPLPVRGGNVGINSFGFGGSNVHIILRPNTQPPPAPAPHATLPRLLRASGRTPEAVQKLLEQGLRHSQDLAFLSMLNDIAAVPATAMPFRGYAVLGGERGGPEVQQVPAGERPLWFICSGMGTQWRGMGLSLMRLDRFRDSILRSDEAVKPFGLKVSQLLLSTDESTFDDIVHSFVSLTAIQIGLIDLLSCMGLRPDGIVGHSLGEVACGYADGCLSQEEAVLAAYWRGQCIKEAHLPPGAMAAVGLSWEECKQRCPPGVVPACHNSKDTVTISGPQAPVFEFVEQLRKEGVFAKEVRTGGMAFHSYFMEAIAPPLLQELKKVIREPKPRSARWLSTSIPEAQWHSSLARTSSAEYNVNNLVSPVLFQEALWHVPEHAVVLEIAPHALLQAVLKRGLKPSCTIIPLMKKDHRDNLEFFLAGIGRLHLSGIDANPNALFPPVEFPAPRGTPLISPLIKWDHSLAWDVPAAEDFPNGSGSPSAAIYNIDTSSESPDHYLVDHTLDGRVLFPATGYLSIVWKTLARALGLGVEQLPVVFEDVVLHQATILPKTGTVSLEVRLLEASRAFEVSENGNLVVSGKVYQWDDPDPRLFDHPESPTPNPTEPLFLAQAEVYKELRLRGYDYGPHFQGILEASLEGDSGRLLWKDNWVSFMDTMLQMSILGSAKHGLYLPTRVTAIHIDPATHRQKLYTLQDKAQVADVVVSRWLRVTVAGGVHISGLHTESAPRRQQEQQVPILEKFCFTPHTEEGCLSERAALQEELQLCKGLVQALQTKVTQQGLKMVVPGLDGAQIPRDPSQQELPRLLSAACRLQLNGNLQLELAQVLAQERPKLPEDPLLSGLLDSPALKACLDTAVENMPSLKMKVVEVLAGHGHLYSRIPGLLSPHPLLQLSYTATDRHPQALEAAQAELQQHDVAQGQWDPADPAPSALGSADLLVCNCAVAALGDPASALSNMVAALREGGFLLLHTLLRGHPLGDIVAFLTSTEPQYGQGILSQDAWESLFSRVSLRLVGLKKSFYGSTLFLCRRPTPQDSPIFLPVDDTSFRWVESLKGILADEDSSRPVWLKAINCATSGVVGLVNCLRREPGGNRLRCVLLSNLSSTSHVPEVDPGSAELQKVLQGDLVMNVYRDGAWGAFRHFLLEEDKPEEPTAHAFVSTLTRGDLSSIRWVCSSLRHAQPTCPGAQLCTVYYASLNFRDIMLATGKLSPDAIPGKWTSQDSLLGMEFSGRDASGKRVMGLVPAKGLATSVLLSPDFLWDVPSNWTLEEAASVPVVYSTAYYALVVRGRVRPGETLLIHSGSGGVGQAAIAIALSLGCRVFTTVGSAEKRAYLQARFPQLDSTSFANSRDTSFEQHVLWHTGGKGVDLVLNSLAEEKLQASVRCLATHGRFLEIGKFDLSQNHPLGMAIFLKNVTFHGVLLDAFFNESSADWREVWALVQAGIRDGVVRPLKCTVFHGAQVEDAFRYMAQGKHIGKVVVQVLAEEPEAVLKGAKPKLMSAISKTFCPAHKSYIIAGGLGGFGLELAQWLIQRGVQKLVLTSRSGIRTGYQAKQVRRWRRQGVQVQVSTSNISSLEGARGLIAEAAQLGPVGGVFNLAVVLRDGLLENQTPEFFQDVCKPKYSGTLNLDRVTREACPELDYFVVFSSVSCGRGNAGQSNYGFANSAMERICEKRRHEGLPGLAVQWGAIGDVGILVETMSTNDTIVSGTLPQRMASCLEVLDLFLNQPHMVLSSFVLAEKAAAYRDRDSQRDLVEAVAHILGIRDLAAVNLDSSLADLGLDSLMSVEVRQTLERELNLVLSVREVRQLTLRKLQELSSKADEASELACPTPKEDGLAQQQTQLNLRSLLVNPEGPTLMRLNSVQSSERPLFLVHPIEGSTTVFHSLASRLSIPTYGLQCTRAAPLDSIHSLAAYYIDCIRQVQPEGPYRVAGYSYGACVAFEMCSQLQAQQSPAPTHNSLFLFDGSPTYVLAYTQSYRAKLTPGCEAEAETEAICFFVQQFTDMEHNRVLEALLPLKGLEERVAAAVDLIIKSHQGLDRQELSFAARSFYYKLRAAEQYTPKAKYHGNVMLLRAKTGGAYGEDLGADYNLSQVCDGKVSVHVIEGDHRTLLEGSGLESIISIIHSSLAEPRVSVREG", "assay": "Inhibitory concentration against purified human fatty acid synthase activity in ZR-75-1 breast cancer cells", "outline": "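FAS purified from ZR-75-1 human breast cancer cells (2 µg per well). Overall reaction read at 37 °C as malonyl-CoA-dependent NADPH oxidation at 340 nm, every 10 s for 5 min. Average of duplicate runs; neg means IC50 > 50 µg/mL.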", "data": [{"smiles": "C=C/C(C)=C/[C@@]1(C)SC(=O)C(C)C1=O", "note": "(stereo partly drawn) [(R)-(+)-Thiolactomycin]", "values": [{"measurement": "IC50", "result": 99.8, "unit": "µM"}]}]}
